# A1 inh: caspase 3/7 activation in MEF A1-2A-BIM cells, primary screen, A1 inhibitor project, cell-based, luminescence, HTS; 330,000 tested, 0.066% active; caspase activation, % (no concentration beside the values); Caspase-Glo 3/7 luminescence, 3 h; percent of clofoctol response, vehicle zero; AID 2462, 2010;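 active = over half of replicate activation scores above 10%, or exactly half above 10 with the replicate mean above 10; inconclusive = replicate mean below 10 yet half the replicates above 10; inactive = over half of replicates below 10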
# T cruzi repl: inhibitors of intracellular T. cruzi growth, primary screen, luminescence, NIH3T3 host cells; T. cruzi beta-gal in NIH3T3, 90 h; inhibition, % (test concentration not listed); 300,000 tested, 1.4% active; AID 1885, 2009;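 active = mean inhibition across valid replicates above about 55%, limit read from the data; inconclusive = mean below that limit but half or more replicates reach it; inactive = mean below it, under half of replicates reach it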;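 note: signal also drops with host cell toxicity which is not excluded here; 0% = plate median of DMSO wells and 100% = zero luminescence signal; higher percent means less beta-gal luminescence so fewer parasites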
#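 Assay system: NIH/3T3 fibroblasts plus reporter T. cruzi. Amount: NIH/3T3 cells, 5,000 per well. Buffer or medium: DMEM, 2% fetal bovine serum. Doses: compound pinned at 50 nL/well, DMSO. Schedule: ≥90 h infection period, 3 h prior cell attachment. Signal: luminescent β-galactosidase signal after 60 min lysis. Read-out: parasite load inhibition, %.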
# H9c2 TAG inh: inhibitors of triacylglycerol accumulation, primary screen, cell-based, uHTS, fluorescence, H9c2; H9c2 cells, Nile Red lipid (TAG) fluorescence; cells loaded with 200 µM oleic acid; inhibition, % at 12.5 µM; 230,000 tested, 0.66% active; AID 651582, 2012;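 active = pattern-corrected inhibition of lipid staining of at least 50% with the nuclear-stain viability signal not falling by more than 50%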;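 note: 0% = DMSO wells and 100% = triacsin C control wells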
# Beta cell apopt: inhibitors of cytokine-induced beta cell apoptosis, primary screen, luminescence; INS-1E cytokine-induced death, ATP luminescence, 48 h; percent of positive-control rescue, neutral wells zero; protection from apoptosis, % (test concentration not listed); AID 435005, 2010; 300,000 tested, 0.8% active;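 active = Every replicate reaches about 75%, or at least half do and their mean reaches it too, limit read from the data; inconclusive = At least half of replicates reach the limit but their mean does not; inactive = Under half of replicates reach the limit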;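 note: 0% = cytokine-treated negative control wells and 100% = positive control rescue; higher means more ATP so stronger rescue from cytokine killing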
# CSC inhib: cancer stem cell viability inhibitors, primary screen, luminescence; inhibition, % at 7.5 µM; 300,000 tested, 1.1% active; AID 2717, 2010; cancer stem cell-like cells viability; in the data active = inhibition above about 75%; inconclusive = no clear call, values can overlap the other calls; tested in HMLE shEcad cells
# Calb FLC: C. albicans growth inhibition with fluconazole, primary screen, CaCi-2 strain, Alamar Blue fluorescence; growth inhibition, % (test concentration not listed); C. albicans CaCi-2 + fluconazole, 48 h; 300,000 tested, 0.57% active;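 active = growth inhibition above about 58% in most replicates, limit read from the data, passing the limit was not always enough; inconclusive = exactly half the replicates above a set limit; inactive = most replicates below a set limit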;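 note: all wells also contain fluconazole at 8 µg/ml as a sub-toxic cotreatment; 0% = median of DMSO wells and 100% = median of geldanamycin control wells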
# Active calls of the source: *; ? = inconclusive; . = no result given. This is a sample that favours compounds with a hit; in the whole collection about 3.1% have one here.
SMILES,A1 inh,T cruzi repl,H9c2 TAG inh,Beta cell apopt,CSC inhib,Calb FLC
CCOC(=O)c1c(CSc2nc(C)cc(C)c2C#N)n(C)c2cc(Br)c(OC(C)=O)cc12,0,-1,.,111*,6,-8
O=C(CN1CCOCC1)Nc1ccc(Cl)cn1,0,2,8,-4,-6,-1
O=C(C[n+]1ccccc1)N/N=C/c1cccs1,1,-2,5,-7,-10,95*
O=C(Oc1cccc2cccnc12)c1ccc(N2C(=O)C3C4CCC(C4)C3C2=O)cc1 (stereo not given),0,-15,.,-1,0,0
CCN1CCN(C(=O)C(=O)c2cn(CC(=O)N3CCCCCC3)c3ccccc23)CC1,0,27,6,1,-9,-5
CCCCCCCC(=O)N/N=C(\C)c1ccc(N)cc1,0,-8,.,2,19,-76
Oc1c(CN2CCCCC2)cc(Br)c2cccnc12,-2,56*,.,96*,33,-28
CC(C)(C)C1=CC(=O)C(=O)C(C(C)(C)C)=C1,31*,74*,.,0,62,-44
OC(COc1ccc2ccccc2c1)Cn1ccnc1 (stereo not given),0,48,.,.,.,-2
Cc1ccc(NC(=O)CC2S/C(=N/N=C/c3c[nH]c4ccccc34)NC2=O)cc1 (stereo not given),0,-6,.,-7,3,0
CC1(C)C([N+](=O)[O-])C(c2ccc(Cl)cc2)NC(c2ccc(Cl)cc2)C1[N+](=O)[O-] (stereo not given),1,58*,.,1,51,0
CCn1c(C)nc2cc(C(=O)NNC(=O)[C@@H](NC(=O)c3cc(OC)cc(OC)c3)C(C)C)ccc21,0,.,-15,1,-21,.
N#Cc1ccc2[nH]cc(CCO)c2c1,1,-4,-4,3,-6,15
Cc1ccc2nc(NC(=O)CCNS(=O)(=O)c3cccs3)sc2c1,0,12,23,12,-7,16
Cc1nc(Nc2nc(CSc3nc4ccccc4[nH]3)cc(=O)[nH]2)nc2ccccc12,0,31,.,5,195*,14
O=[N+]([O-])c1cc(-c2nnc(Nc3ccccc3)c3ccccc23)ccc1N1CCOCC1,0,57*,-2,17,31,38
Cc1cc(C)cc(Oc2cc(NC(=O)c3cn(C)nc3C)cc([N+](=O)[O-])c2)c1,0,41,.,104*,.,-19
Cc1cccc(C(=O)O[C@@H]2[C@H](Cc3ccccc3)NS(=O)(=O)[C@H]3C[C@@H]4C=C[C@]23O4)c1,0,.,-4,0,-8,.
CC(=O)OC1COC(OC2C(O)C(C)OC(OC3C(OC4CCC5(C)C(CCC6(C)C5CC=C5C7CC(C)(C)CCC7(C(=O)O)CCC56C)C4(C)CO)OCC(O)C3O)C2O)C(O)C1OC(C)=O (stereo not given),0,.,.,107*,-3,.
Cc1nn(-c2ccccc2)c(C)c1/C=N/NC(=O)c1cc(C23CC4CC(CC(C4)C2)C3)[nH]n1,-1,50,8,18,97*,32
Cc1ccc(O)c(NC2=C(Cl)C(=O)N(Cc3ccccc3)C2=O)c1,.,58*,13,.,.,35
Cc1ccc(C(=O)Nc2nc3ccccc3c(=O)s2)cc1,-5,52,.,.,.,87*
CCC1Oc2ccccc2N(CC(=O)NCC2CCCO2)C1=O (stereo not given),0,1,.,-10,-9,-6
CC(=O)c1cccc(NCC(=O)N2CCN(S(=O)(=O)c3ccccc3)CC2)c1,0,.,2,0,.,.
COC(=O)c1cc(C)nc2c1C(=O)C(=O)C=C2N1CCOCC1,-3,67*,.,104*,51,18
SMILES,A1 inh,T cruzi repl,H9c2 TAG inh,Beta cell apopt,CSC inhib,Calb FLC
Cc1cccc(NC(=O)c2nc[nH]c2C(=O)N[C@@H](CCCCNC(=O)OC(C)(C)C)C(=O)OC(C)(C)C)c1,1,62*,-5,13,.,3
O=C(c1cc(COc2ccc(F)cc2Cl)on1)N(Cc1ccncc1)CC1CCCO1 (stereo not given),0,70*,-32,1,-9,5
COc1ccc(C(=O)C=Cc2ccc3c(c2)OCO3)cc1OC,.,.,-16,.,.,.
Cc1cc(C)c2cccc(N)c2n1,-1,-6,.,17,2,6
Oc1cccc2oc(=S)[nH]c12,.,.,1,.,.,.
COc1ccc(C)cc1NC(=O)CN1CCN(S(=O)(=O)c2ccc(C(C)C)cc2)CC1,0,62*,19,.,0,-1
COc1cccc(-c2ncc3ccccc3c2COC(=O)c2cccc(Br)c2)c1,0,.,-55,3,12,.
COC(=O)c1ccc2[nH]c(C3(O)CCCCC3)c(C)c2c1,0,.,-40,-3,12,.
Cc1nc2ccccn2c1C(=O)N/N=C/c1ccc([N+](=O)[O-])cc1,0,-15,.,-5,-4,29
Cc1cccc(N2CCN(S(=O)(=O)c3c(C)noc3/C=C/N(C)C)CC2)c1C,0,11,.,0,29,-6
CCCCN(C)CC(O)Cn1cc(/C=C/C(=O)c2cccs2)c2ccccc21 (stereo not given),-1,53,.,5,22,-5
O=c1oc2ccccc2c(O)c1Cc1cc(Cl)c2cccnc2c1O,0,-11,15,6,?,84*
C=C(C)COc1ccc(-c2nc(N)nc(C(F)(F)F)c2-c2ccc(OC)cc2)c(O)c1,0,56*,.,-2,50,-6
CN(C)/C(=N\S(=O)(=O)c1ccc(Br)cc1)c1ccccc1,1,-12,3,-2,-4,2
CCCCCn1c2c(c(=N)c3ccccc31)CCC2,-1,59*,-7,23,12,-4
COc1ccc(C(C)(O)c2nc(-c3cccs3)cs2)cc1 (stereo not given),.,.,-8,.,.,.
Cn1c(=O)n(Cc2ccc(F)cc2)c(=O)c2c1nc1n2CCCN1C1CCCCC1,-1,34,-46,11,78*,4
C/C(=N\NC(=O)c1ccc(CN2CCc3ccccc3C2)cc1)c1ccccc1O,?,64*,2,29,-4,-1
CCOC(=O)c1cccc(Nc2nc(-c3cccnc3)nc3ccccc23)c1,0,32,53*,42,92*,-5
COC(=O)c1c(NC(=O)/C=C/c2ccc3c(c2)OCO3)sc(C)c1C,0,-5,.,-5,103*,4
COc1ccc(-c2sc3cc4c(cc3c2C#CCO)OCO4)cc1,0,.,-46,-1,11,.
COc1ccc(-c2nn(-c3ccccc3)cc2/C=N/Nc2cccc(C(=O)O)c2)cc1,.,.,18,.,.,.
C=CCc1cc(Cl)ccc1OCCn1ccnc1,0,22,.,-3,9,-33
COc1ccc(NC(=O)N(C)C[C@H]2Oc3ccc(NC(=O)C4CC4)cc3CC(=O)N([C@@H](C)CO)C[C@@H]2C)cc1,.,.,-9,.,.,.
CCCCCCN1C(=O)CC(NC(=O)OCC2c3ccccc3-c3ccccc32)C/C=C\C1C(C)C (stereo not given),.,.,13,.,.,.
Cc1ccc(C(=O)CSc2nnc3n2CCCCC3)s1,-1,.,-10,-3,-11,.

# Bioassay records from PubChem BioAssay.
